Experimental data taken from ChEMBL document CHEMBL2417460, “Synthesis and biological evaluation of berberine-thiophenyl hybrids as multi-functional agents: Inhibition of acetylcholinesterase, butyrylcholinesterase, and Aβ aggregation and antioxidant activity” (Bioorg Med Chem, 2013).
Activity calls are given as the source filed them. No cut-off for these calls is given here.

Assays:
[1] = Antioxidant activity assessed as ratio of umol of trolox equivalent to umol of compound after 10 mins by oxygen radical absorbance capacity-fluorescein assay; format: functional
Procedure, shortened: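 Fluorescein 300 nM final was preincubated with antioxidant for 10 min at 37 °C, then AAPH was added to 12 mM final. Fluorescence (ex 485/em 535 nm) was read every 60 s for 4 h. Samples were run at […] against a Trolox calibration and an FL+AAPH blank in phosphate buffer. Results are expressed as Trolox equivalents, with mixtures in triplicate and ≥3 independent runs.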

Acetylcholinesterase [2] = target: T1, Acetylcholinesterase (Electrophorus electricus, UniProt O42275); assay: Inhibition of electric eel AChE using acetylthiocholine chloride as substrate preincubated for 15 mins prior to substrate addition by Ellman's method
[3] = target: Amyloid-beta precursor protein (Homo sapiens) (UniProt P05067); assay: Inhibition of amyloid beta (1-42) (unknown origin) aggregation at 20 uM after 48 hrs by thioflavin-T based fluorimetric assay relative to control
Procedure, shortened: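 HFIP-pretreated Aβ1–42 was resolubilised in 50 mM phosphate buffer, pH 7.4, and incubated at 37 °C for 48 h (50 μM final peptide) with or without compound at 20 μM. Samples were diluted into 50 mM glycine–NaOH, pH 8.0, containing thioflavin T and scanned for 300 s (ex 450/em 485 nm). Plateau values were averaged after subtracting ThT background.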

Acetylcholinesterase [4] = target: T1, Acetylcholinesterase; assay: Mixed-type inhibition of electric eel AChE using acetylthiocholine chloride as substrate by Lineweaver-Burk plot analysis
Procedure, shortened: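 Electric eel AChE was pre-incubated with inhibitor at 37 °C for 15 min in 0.1 M phosphate buffer, pH 8.0, with DTNB, then substrate was added. Absorbance at 412 nm was followed at 60 s intervals at 37 °C. Reciprocal plots of initial velocity versus substrate concentration defined the inhibition type.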

[5] = Antioxidant activity assessed as H2O2 scavenging activity at 100 uM after 72 hrs by spectrophotometric analysis; format: functional
Procedure, shortened: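 Compound solution was added to H2O2 (0.1 mM) in 0.1 M phosphate buffer, pH 7.4, and incubated for 72 h at 37 °C. Phenol red (0.2 mg/mL) plus horseradish peroxidase (0.4 mg/mL) was added; after 15 min, 1 M NaOH was added and absorbance read at 610 nm. Percent H2O2 reduction = (A_H2O2 − A_sample)/A_H2O2 × 100, with the control holding acetone and no compound.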

[6] = Antioxidant activity assessed as H2O2 scavenging activity measured as compound remaining at 100 uM after 72 hrs by LC/MS analysis; format: functional

Chain of Amyloid-beta precursor protein (Homo sapiens) (P05067 whole entry): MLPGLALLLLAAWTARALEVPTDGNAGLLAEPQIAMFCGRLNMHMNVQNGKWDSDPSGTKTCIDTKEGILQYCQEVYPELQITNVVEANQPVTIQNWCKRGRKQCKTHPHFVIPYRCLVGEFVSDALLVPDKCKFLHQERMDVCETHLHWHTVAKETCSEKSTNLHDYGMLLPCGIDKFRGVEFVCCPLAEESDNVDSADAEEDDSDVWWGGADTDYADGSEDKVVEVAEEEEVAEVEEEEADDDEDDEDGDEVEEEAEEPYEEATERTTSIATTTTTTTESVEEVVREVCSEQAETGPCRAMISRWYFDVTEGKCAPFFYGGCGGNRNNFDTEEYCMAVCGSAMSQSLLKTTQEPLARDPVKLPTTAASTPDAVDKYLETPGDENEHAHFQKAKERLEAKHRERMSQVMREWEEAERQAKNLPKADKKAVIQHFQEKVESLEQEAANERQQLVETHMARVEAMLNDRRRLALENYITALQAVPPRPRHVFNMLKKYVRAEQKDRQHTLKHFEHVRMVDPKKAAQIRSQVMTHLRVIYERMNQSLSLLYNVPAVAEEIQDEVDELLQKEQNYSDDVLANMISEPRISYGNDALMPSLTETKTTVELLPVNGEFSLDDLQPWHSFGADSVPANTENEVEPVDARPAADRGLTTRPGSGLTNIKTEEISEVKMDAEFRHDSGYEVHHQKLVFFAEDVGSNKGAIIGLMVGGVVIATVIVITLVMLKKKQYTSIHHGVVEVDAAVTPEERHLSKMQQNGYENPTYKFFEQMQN
T1 sequence (O42275 whole entry): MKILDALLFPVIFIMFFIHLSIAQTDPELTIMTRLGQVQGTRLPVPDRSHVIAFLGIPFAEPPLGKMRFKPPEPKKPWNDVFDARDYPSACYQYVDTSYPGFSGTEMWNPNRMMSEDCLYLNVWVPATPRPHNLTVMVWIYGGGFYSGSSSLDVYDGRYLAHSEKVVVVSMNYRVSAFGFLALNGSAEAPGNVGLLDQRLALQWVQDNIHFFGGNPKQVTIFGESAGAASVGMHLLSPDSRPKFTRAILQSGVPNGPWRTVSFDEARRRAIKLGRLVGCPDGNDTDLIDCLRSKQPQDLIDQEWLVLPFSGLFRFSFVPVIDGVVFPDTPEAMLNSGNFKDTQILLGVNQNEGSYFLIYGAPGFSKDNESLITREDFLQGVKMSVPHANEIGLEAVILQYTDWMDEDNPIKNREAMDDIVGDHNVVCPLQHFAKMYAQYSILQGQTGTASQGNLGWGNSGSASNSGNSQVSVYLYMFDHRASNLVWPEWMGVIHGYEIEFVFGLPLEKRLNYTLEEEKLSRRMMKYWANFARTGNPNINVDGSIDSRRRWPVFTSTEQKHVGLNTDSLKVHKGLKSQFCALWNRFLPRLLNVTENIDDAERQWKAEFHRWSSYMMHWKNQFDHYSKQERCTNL

Row | SMILES | Activity [1] [equiv] | IC50 (Acetylcholinesterase [2]) [µM] | inhibition [3] [%] | Ki (Acetylcholinesterase [4]) [µM] | Activity [5] | Activity [6]
1 | COc1ccc2cc3[n+](cc2c1OCCSc1ccc(Cl)cc1)CCc1cc2c(cc1-3)OCO2 | 0.82 | 0.484 | – | – | – | –
2 | COc1ccc2cc3[n+](cc2c1OCCSc1ccccc1F)CCc1cc2c(cc1-3)OCO2 | 1.15 | 0.087 | 73.3 | – | – | –
3 | COc1ccc2cc3[n+](cc2c1OCCSc1cccc(Cl)c1)CCc1cc2c(cc1-3)OCO2 | 0.47 | 0.233 | – | – | – | –
4 | COc1ccc2cc3[n+](cc2c1OCCCCCSc1ccccc1)CCc1cc2c(cc1-3)OCO2 | 0.89 | 0.543 | – | – | – | –
5 | COc1ccc2cc3[n+](cc2c1OCCSc1ccc(C)cc1)CCc1cc2c(cc1-3)OCO2 | 1.86 | 0.299 | 70 | – | – | –
6 | COc1ccccc1SCCOc1c(OC)ccc2cc3[n+](cc12)CCc1cc2c(cc1-3)OCO2 | 1.94 | 0.151 | 76.8 | – | – | –
7 | COc1ccc2cc3[n+](cc2c1OCCCSc1ccccc1)CCc1cc2c(cc1-3)OCO2 | 0.94 | 0.257 | 70.6 | – | – | –
8 | COc1ccc2cc3[n+](cc2c1OC)CCc1cc2c(cc1-3)OCO2 | 0.4 | – | 35.5 | – | – | –
9 | CCc1ccccc1SCCOc1c(OC)ccc2cc3[n+](cc12)CCc1cc2c(cc1-3)OCO2 | 1.01 | 0.083 | 74.8 | – | – | –
10 | COc1ccc2cc3[n+](cc2c1OCCSc1ccccc1Cl)CCc1cc2c(cc1-3)OCO2 | 0.75 | 0.042 | 65.1 | 0.018 | – | –
11 | COc1ccc2cc3[n+](cc2c1OCCCCSc1ccccc1)CCc1cc2c(cc1-3)OCO2 | 0.95 | 0.192 | 69.1 | – | – | –
12 | Oc1ccc(/C=C/c2cc(O)cc(O)c2)cc1 | – | – | 61.1 | – | – | –
13 | COc1ccc2cc3[n+](cc2c1OCCSc1ccccc1)CCc1cc2c(cc1-3)OCO2 | 0.89 | 0.177 | 70.4 | – | – | –
14 | COc1ccc2cc3[n+](cc2c1OCCSc1cccc(C)c1)CCc1cc2c(cc1-3)OCO2 | 1.32 | 0.207 | 72.3 | – | – | –
15 | COc1ccc2cc3[n+](cc2c1OCCCCCCSc1ccccc1)CCc1cc2c(cc1-3)OCO2 | 0.77 | 0.972 | – | – | – | –
16 | COc1ccc2cc3[n+](cc2c1OCCSc1ccccc1C)CCc1cc2c(cc1-3)OCO2 | 1.11 | 0.077 | 73.4 | 0.071 | Active | Active
